Experimental data from paper PMC11864002 (Journal of Enzyme Inhibition and Medicinal Chemistry, 2025).
Positions count from the first letter of the chain named. Where “and” joins values, the source holds several entries; their conditions need not be identical. Equal values may be shown once.

What was measured:
MalA WT = biological target: T1, MalA WT (Saccharolobus solfataricus, UniProt D0KQM8); assay: Differential scanning fluorimetry with inhibitors/NAC, MalA WT; assay type: binding, Saccharolobus solfataricus 98/2
T1 sequence (D0KQM8 1-700): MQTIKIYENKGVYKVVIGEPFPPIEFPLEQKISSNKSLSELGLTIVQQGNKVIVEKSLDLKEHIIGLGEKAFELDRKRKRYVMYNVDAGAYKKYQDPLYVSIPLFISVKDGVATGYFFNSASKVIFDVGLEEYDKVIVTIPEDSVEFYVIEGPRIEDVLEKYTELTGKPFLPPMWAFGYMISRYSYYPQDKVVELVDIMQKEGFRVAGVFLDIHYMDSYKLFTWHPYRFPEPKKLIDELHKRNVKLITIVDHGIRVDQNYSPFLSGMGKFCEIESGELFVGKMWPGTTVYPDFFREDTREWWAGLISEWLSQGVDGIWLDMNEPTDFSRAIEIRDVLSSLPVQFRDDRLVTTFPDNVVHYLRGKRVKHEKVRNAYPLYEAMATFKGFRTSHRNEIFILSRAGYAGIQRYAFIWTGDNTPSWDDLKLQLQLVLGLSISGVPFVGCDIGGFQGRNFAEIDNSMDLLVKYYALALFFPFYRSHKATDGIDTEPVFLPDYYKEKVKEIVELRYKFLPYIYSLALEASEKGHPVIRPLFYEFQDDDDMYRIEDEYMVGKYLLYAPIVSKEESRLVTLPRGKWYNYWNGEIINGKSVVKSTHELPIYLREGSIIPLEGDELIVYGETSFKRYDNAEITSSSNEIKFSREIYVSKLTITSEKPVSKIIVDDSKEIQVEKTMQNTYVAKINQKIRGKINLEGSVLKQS
Outline: (§1)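 His-tagged MalA (WT, R400G or R400H) was expressed in E. coli BL21(DE3) RIL, heat-fractionated at 70 °C and Ni-purified. Each enzyme ([…]) was mixed with SYPRO Orange in 0.2 M sodium citrate pH 5.0, sodium phosphate pH 7.0 or sodium borate pH 8.5, in triplicate. Held 10 min at 25 °C, scanned 25–95 °C ([…]), then held 10 min. Ligands: 1-DNJ or NB-DNJ 0.1/0.8 mM, acarbose 0.4/1.0 mM, NAC 10/30 mM. Tm fitted on normalised fluorescence; SD from […] replicates.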

α-glucosidase from rice = assay: Differential scanning fluorimetry with NAC, α-glucosidase from rice; assay type: binding; conditions: GH31 GAA from rice, Figure S7
Outline: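 Rice α-glucosidase (type V, 2.5 µg) in 0.2 M sodium borate pH 8.0 with SYPRO Orange, in triplicate, with NAC present. Thermal scan 25–95 °C in 1 °C increments every 0.5 min. Fluorescence normalised to each scan's maximum. Tm calculated per Niesen by curve fitting.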

recombinant GAA [1] = conditions: 10 mM NAC; cited from earlier work
MalA R400H [2] = biological target: T2, MalA R400H (Saccharolobus solfataricus, UniProt D0KQM8, R400H); assay: Differential scanning fluorimetry with inhibitors/NAC, MalA R400H; assay type: binding, Saccharolobus solfataricus 98/2
T2 sequence (D0KQM8 1-700 R400H): T1 sequence (D0KQM8 1-700) with R400H
Outline: as §1

MalA R400G [3] = biological target: T3, MalA R400G (Saccharolobus solfataricus, UniProt D0KQM8, R400G); assay: Differential scanning fluorimetry with inhibitors/NAC, MalA R400G; assay type: binding, Saccharolobus solfataricus 98/2
T3 sequence (D0KQM8 1-700 R400G): T1 sequence (D0KQM8 1-700) with R400G
Outline: as §1

[4] = Melting temperature of the enzymes by differential scanning fluorimetry; assay type: physicochemical; conditions: for Tm: DSF
Outline: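 Recombinant human GAA (2.5 µg) with SYPRO Orange in 150 mM NaCl plus 50 mM sodium phosphate pH 7.4 or 50 mM sodium acetate, in triplicate. Scanned 25–95 °C in 1 °C increments every 1 min. Fluorescence normalised to each scan's maximum. Tm derived per Niesen by curve fitting.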

COS-7 cells = conditions: transiently expressed in COS-7 cells, substrate MU-α-D-Glc; cited from earlier work
MalA R400H [5] = biological target: T2, MalA R400H; assay: IC50 determination on pNP-α-D-Glc, MalA R400H; assay type: biochemical, Saccharolobus solfataricus 98/2
Outline: (§2)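 Standard assay: 10 mM pNP-α-D-Glc in 100 mM sodium citrate pH 5.0, 85 °C, 2 min. Enzyme per reaction: WT 0.9 µg, R400H 26 µg, R400G 45 µg. Stopped on ice with sodium carbonate pH 10.2; A420 read at room temperature. Inhibitor ranges: 1-DNJ up to 5 mM, acarbose up to 9 mM, NB-DNJ up to 1 mM.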

MalA R400G [6] = biological target: T3, MalA R400G; assay: Inhibition kinetics; assay type: biochemical, Saccharolobus solfataricus 98/2
Outline: (§3)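 Inhibition kinetics at 85 °C under the standard pNP-α-D-Glc assay (100 mM sodium citrate pH 5.0; stopped with sodium carbonate, A420). Enzyme per reaction: R400H 26 µg, R400G 45 µg, wild type 0.9 µg. Inhibitor ranges: 1-DNJ 0.02–25.0 µM, acarbose 10.0–500 µM, NB-DNJ 0.5–25.0 µM.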

MalA R400H [7] = biological target: T2, MalA R400H; assay: Inhibition kinetics; assay type: biochemical, Saccharolobus solfataricus 98/2
Outline: as §3

MalA wild-type [8] = biological target: T4, MalA wild-type (Saccharolobus solfataricus, UniProt D0KQM8); assay: IC50 determination on pNP-α-D-Glc, MalA wild-type; assay type: biochemical, Saccharolobus solfataricus 98/2
T4 sequence (D0KQM8 1-700): T1 sequence (D0KQM8 1-700)
Outline: as §2

MalA R400G [9] = biological target: T3, MalA R400G; assay: IC50 determination on pNP-α-D-Glc, MalA R400G; assay type: biochemical, Saccharolobus solfataricus 98/2
Outline: as §2

MalA wild-type [10] = biological target: T4, MalA wild-type; assay: Inhibition kinetics; assay type: biochemical, Saccharolobus solfataricus 98/2
recombinant GAA [11] = conditions: cited from earlier work

Row | Compound | IC50 (MalA R400H [5]) [µM] | Ki (MalA R400G [6]) [µM] | Ki (MalA R400H [7]) [µM] | IC50 (MalA wild-type [8]) [µM] | IC50 (MalA R400G [9]) [µM] | Ki (MalA wild-type [10]) [µM] | Tm MalA WT (MalA WT; 0.1 mM inhibitor) [°C] | Tm MalA WT (MalA WT; 0.8 mM inhibitor) [°C] | Tm MalA R400H (MalA R400H [2]; 0.1 mM inhibitor) [°C] | Tm MalA R400H (MalA R400H [2]; 0.8 mM inhibitor) [°C] | IC50 (recombinant GAA [11]) [µM] | Tm MalA R400G (MalA R400G [3]; 0.1 mM inhibitor) [°C] | Tm MalA R400G (MalA R400G [3]; 0.8 mM inhibitor) [°C] | other results
1 | CC(=O)N[C@@H](CS)C(=O)O [NAC, N-acetylcysteine] |  |  |  |  |  |  |  |  |  |  |  |  |  | Tm MalA WT (MalA WT; 10 mM NAC): 75.8 ± 0.86 °C; Tm MalA WT (MalA WT; 30 mM NAC): 79.6 ± 0.54 °C; stabilising effect (α-glucosidase from rice): no stabilising effect; increase of Tm (recombinant GAA [1]): 10.5 ± 0.5 °C and 10.5 °C; Tm MalA R400H (MalA R400H [2]; 10 mM NAC): 64.9 ± 0.03 °C; Tm MalA R400H (MalA R400H [2]; 30 mM NAC): 67.7 ± 0.13 °C; Tm MalA R400G (MalA R400G [3]; 10 mM NAC): 65.5 ± 0.04 °C; Tm MalA R400G (MalA R400G [3]; 30 mM NAC): 67.3 ± 0.11 °C
2 | recombinant GAA: recombinant human lysosomal acid α-glucosidase |  |  |  |  |  |  |  |  |  |  |  |  |  | Tm ([4]; pH 4.0): 53.7 ± 0.2 °C; Tm ([4]; pH 7.4): 47.9 ± 0.7 °C; Tm difference, less than MalA WT at pH 8.5 ([4]; GAA at pH 4.0): 23.3 °C; Tm difference, less than MalA WT at pH 8.5 ([4]; GAA at pH 7.4): 29.1 °C
3 | R600H: pathogenic human GAA mutant transiently expressed in COS-7 cells |  |  |  |  |  |  |  |  |  |  |  |  |  | activity compared to GAA wild-type (COS-7 cells): less than 2%
4 | C[C@H]1O[C@H](O[C@H]2[C@H](O)[C@@H](O)[C@@H](O[C@H]3[C@H](O)[C@@H](O)C(O)O[C@@H]3CO)O[C@@H]2CO)[C@H](O)[C@@H](O)[C@@H]1N[C@H]1C=C(CO)[C@@H](O)[C@H](O)[C@H]1O (some centres unmarked) [Acarbose, acarbose] | 830 ± 91.5 | 23 | 72 | 20.2 ± 0.9 | 912 ± 67.5 | 0.98 |  |  |  |  |  |  |  | Tm MalA WT (MalA WT; 0.4 mM inhibitor): 79.1 ± 0.9 °C; ΔTm (MalA WT; 0.4 mM inhibitor, vs no inhibitor): +2.0 °C; Tm MalA WT (MalA WT; 1.0 mM inhibitor): 79.8 ± 0.7 °C; Tm MalA R400H (MalA R400H [2]; 0.4 mM inhibitor): 64.2 ± 0.1 °C; Tm MalA R400H (MalA R400H [2]; 1.0 mM inhibitor): 64.2 ± 0.2 °C; Tm MalA R400G (MalA R400G [3]; 0.4 mM inhibitor): 65 ± 0.04 °C; Tm MalA R400G (MalA R400G [3]; 1.0 mM inhibitor): 65 ± 0.1 °C
5 | CCCCN1C[C@H](O)[C@@H](O)[C@H](O)[C@H]1CO [NB-DNJ, N-butyldeoxynojirimycin] | 5.7 ± 0.21 | 0.13 | 0.7 | 1.7 ± 0.2 | 55 ± 6.62 | 0.13 | 86 ± 0.7 | 85.1 ± 0.6 | 64.7 ± 0.4 | 61.7 ± 0.1 | 158 | 65.6 ± 0.2 | 63.5 ± 0.1 | Ki fold higher than WT (MalA R400H [7]; R400H vs MalA WT): 5.4 fold
6 | OC[C@H]1NC[C@H](O)[C@@H](O)[C@@H]1O [1-DNJ, 1-deoxynojirimycin] | 30 ± 2.3 | 1.4 | 2.2 | 0.1 ± 0.01 | 224 ± 41 | 0.009 | 84.1 ± 0.5 | 87.1 ± 0.3 | 65.5 ± 0.2 | 64.1 ± 0.1 | 20 | 66.4 ± 0.2 | 67.5 ± 0.3 | 
